Assay: Toxicity liver stage against HepG2, at 10uM
Type: cell-based
Parameters: test concentration 10 uM, cell line HepG2-A16-CD81EGFP
Details: human, HepG2-A16-CD81EGFP cells; read-out: INHIBITION
Method in brief: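 Uninfected HepG2-A16-CD81EGFP cells, 3 × 10^3 per well, 1536-well, plated on prespotted compound at 10 μM final, parasite-free screening media added to match infected plates; puromycin 10 μM positive, DMSO 0.5% negative; run in parallel with 48 h PbLuc assay at 37 °C, 5% CO2; viability by CellTiter-Glo luminescence, normalized to controls.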
Compound CN(C)C(=O)CSc1nnc(CCNC(=O)OC(C)(C)C)o1 has a cytotoxicity at 10 µM of 13.7%. COc1ccc(C2SC(C)=Nc3c2c(=O)[nH]n3C2CCCCC2)cc1O (stereo unspecified) showed a cytotoxicity at 10 µM of 1%. Compound O=C(NCC1(CO)CC1)c1cccc2ccccc12 has a cytotoxicity at 10 µM of -12.5%. Work on CCOCC(=O)N1CCC(Oc2ccc(C(F)(F)F)cn2)CC1 yielded a cytotoxicity at 10 µM of 11.7%. For O=C(NCC1CC1)C1CN(C(=O)c2cccc(Cl)c2)CC12CCOCC2 (stereo unspecified), the cytotoxicity at 10 µM was 1.18%. CCn1nc(C)c2nc(C(C)C)nc(N(C)Cc3ccco3)c21 gave a cytotoxicity at 10 µM of 15.6%. Compound CCN(Cc1c(C)nn(CC)c1C)S(=O)(=O)c1cnn(C)c1 has a cytotoxicity at 10 µM of 4.98%. In the case of c1ccc(CCN2CCCC2c2cncc(Nc3nncs3)n2)cc1 (stereo unspecified), the cytotoxicity at 10 µM is reported as 5.62%. For c1nnc(Nc2cncc(C3CCCN3CC3CC3)n2)s1 (stereo unspecified), the cytotoxicity at 10 µM was 3.01%. CC(=O)N1CCN([C@@H]2CN(C(=O)c3ccccc3)C[C@H]2O)CC1 gave a cytotoxicity at 10 µM of -4.8%. With CN1CCN(c2ccccc2CNC(=O)CSC(F)(F)F)CC1 the cytotoxicity at 10 µM was 8.27%. Work on O=C(Nc1cc(C(F)(F)F)c[nH]c1=O)C1CCNCC1 yielded a cytotoxicity at 10 µM of 6.01%. Compound CC(C)(C)NC(=O)c1cnc(C(C)(C)C)s1 has a cytotoxicity at 10 µM of 3.72%. Cc1ccc(-c2nc(C(=O)N(C)CC(=O)N(C)C)cs2)c(C)c1 gave a cytotoxicity at 10 µM of -10.1%. Compound CC(C)N1CCC(N2CCOC3(CCCC3)C2)C1=O (stereo unspecified) has a cytotoxicity at 10 µM of 1.56%. CCNC(=O)NCC1(CN2CCOCC2)CCCCC1 gave a cytotoxicity at 10 µM of 6.73%. In the case of CS(=O)(=O)NCC1CCCN(c2ccc(C(F)(F)F)cn2)C1 (stereo unspecified), the cytotoxicity at 10 µM is reported as -17.3%. In the case of c1cc(C2CCN(Cc3nc(C4CC4)no3)CC2)[nH]n1, the cytotoxicity at 10 µM is reported as 7.45%. For CCN(CC)Cc1ccc(C(=O)NC2CCc3ccccc32)o1 (stereo unspecified), the cytotoxicity at 10 µM was -3.97%. COc1ccc(Cl)cc1-c1cc(NC(=O)CNC(=O)C2CC2)[nH]n1 gave a cytotoxicity at 10 µM of -3.61%. In the case of CCc1nc(CN2CCC(C(=O)N(C)C)CC2)cs1, the cytotoxicity at 10 µM is reported as 3.05%. c1n[nH]cc1CCCN1CCC(OC2CCCCC2)CC1 showed a cytotoxicity at 10 µM of 2.97%. For COCc1ccccc1C(=O)NCCCN1CCCC1C(=O)N(C)C (stereo unspecified), the cytotoxicity at 10 µM was -14.5%. CCNC(=O)[C@@H]1C[C@@H](N)CN1Cc1ccc2cccc(Cl)c2n1 showed a cytotoxicity at 10 µM of 12.9%. CCN(Cc1noc(C2CCC2)n1)C(=O)CCc1cc2n(n1)CCNC2 gave a cytotoxicity at 10 µM of 10.5%. CN(Cc1ccsc1)Cc1ccc(C2CCCCO2)o1 (stereo unspecified) gave a cytotoxicity at 10 µM of -2.11%. In the case of CCc1cc(CN(C)C(=O)c2nnc(CN(C)C)o2)on1, the cytotoxicity at 10 µM is reported as 1.77%. O=C1N(C2CCOCC2)CCCC12CCN(c1ncccc1Cl)C2 (stereo unspecified) showed a cytotoxicity at 10 µM of -129%. Compound Cc1cccc(-c2nccn2-c2cccc(CC(=O)O)c2)n1 has a cytotoxicity at 10 µM of 4.55%. Cc1nc(N2CCOc3ccc(CO)cc3C2)c2nc(C)oc2n1 gave a cytotoxicity at 10 µM of 7.91%. O=C(CSCC1CC1)N1CCc2[nH]nc(COc3ccccc3)c2C1 gave a cytotoxicity at 10 µM of -7.01%. COC(=O)NCC(=O)N1CCCCC1c1nc2cc(F)ccc2[nH]1 (stereo unspecified) showed a cytotoxicity at 10 µM of -1.41%. Compound CC(Cn1cncn1)NC1CCN(Cc2cccc(O)c2)CC1 (stereo unspecified) has a cytotoxicity at 10 µM of 2.64%. Work on Cc1cnn(C2CCCN(C(=O)Cc3ccc(C)s3)C2)c1 (stereo unspecified) yielded a cytotoxicity at 10 µM of -13.4%. Work on Cc1ccc(N2CCCC(NCc3nnc(-c4ccco4)o3)C2)nn1 (stereo unspecified) yielded a cytotoxicity at 10 µM of -9.07%. Compound COc1cccc(CNCC2CN(C)CCO2)c1 (stereo unspecified) has a cytotoxicity at 10 µM of -15.2%. For Cn1cnnc1C1CCN(C(=O)CCOc2ccc(Cl)cc2)CC1, the cytotoxicity at 10 µM was -8.94%. Work on CC(c1ccc(F)cc1)N1CCN(Cc2nccn2C)CC1 (stereo unspecified) yielded a cytotoxicity at 10 µM of -25.7%. O=C(NCc1ccco1)N(CCCO)C1CCCc2ccccc21 (stereo unspecified) gave a cytotoxicity at 10 µM of -9.53%. Compound CCOc1ccc(NC(=O)N(C)Cc2cnn(C)c2)c(C)c1 has a cytotoxicity at 10 µM of -9.63%. Compound CC(C)n1nc2c(cc1=O)CN(CCCN1CCCC1=O)CC2 has a cytotoxicity at 10 µM of -8.08%. Work on Cc1cc(C(=O)NC(COCC(C)C)c2ccco2)no1 (stereo unspecified) yielded a cytotoxicity at 10 µM of -8.71%. In the case of O=C(NCc1nncn1-c1ccccc1)C1CCCC1, the cytotoxicity at 10 µM is reported as -11.5%. Work on O=C(NCC(=O)N1CCCC(n2cncn2)C1)OCc1ccccc1 (stereo unspecified) yielded a cytotoxicity at 10 µM of -13.5%. Work on CN1N=C(C(=O)N2CCCC(n3cccn3)C2)CCC1=O (stereo unspecified) yielded a cytotoxicity at 10 µM of -19%. In the case of O=C(c1ccnnc1)N1C[C@@H]2OCCN(CCN3CCCC3)[C@@H]2C1, the cytotoxicity at 10 µM is reported as 4.22%.

From ChEMBL document CHEMBL4513216, “Probing the Open Global Health Chemical Diversity Library for Multistage-Active Starting Points for Next-Generation Antimalarials” (ACS Infect Dis, 2020)
